Legend:
[1] = Intrinsic clearance in human liver microsomes; format: ADME, Microsome; conditions: read-out: CLH
How it was run: (§1)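 In vitro ADME run by a contract lab: human microsomal stability and parallel artificial membrane permeability assay (PAMPA).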

[2] = Apparent permeability of the compound by PAMPA assay; format: ADME; how it was run: as §1
[3] = molecular target: Mitogen-activated protein kinase 14 (Homo sapiens, UniProt Q16539); experiment: Inhibition of P38alpha (unknown origin)
How it was run: (§2)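 Biochemical inhibition assays run by a contract screening service as a panel: ABL1 mutants H396P, M351T, Q252H, T315I and Y253F, plus P38α/MAPK14.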

[4] = molecular target: Tyrosine-protein kinase ABL1 (Homo sapiens, UniProt P00519, Y253F); experiment: Inhibition of Abl1 kinase Y253F mutant (unknown origin); how it was run: as §2
[5] = molecular target: Tyrosine-protein kinase ABL1 (Homo sapiens, UniProt P00519, T315I); experiment: Inhibition of Abl1 kinase T315I mutant (unknown origin); how it was run: as §2
[6] = molecular target: Tyrosine-protein kinase ABL1 (Homo sapiens, UniProt P00519, M351T); experiment: Inhibition of Abl1 kinase M351T mutant (unknown origin); how it was run: as §2
[7] = molecular target: Tyrosine-protein kinase ABL1 (Homo sapiens, UniProt P00519, Q252H); experiment: Inhibition of Abl1 kinase Q252H mutant (unknown origin); how it was run: as §2
[8] = molecular target: Tyrosine-protein kinase ABL1 (Homo sapiens, UniProt P00519, H396P); experiment: Inhibition of Abl1 kinase H396P mutant (unknown origin); how it was run: as §2
[9] = molecular target: T1, Tyrosine-protein kinase ABL1 (Homo sapiens, UniProt P00519); experiment: Inhibition of wild type Abl1 kinase (unknown origin)
[10] = molecular target: T2, Tyrosine-protein kinase ABL2 (Homo sapiens, UniProt P42684); experiment: Inhibition of Abl2 kinase (unknown origin) using Tyr 6 peptide as substrate assessed as residual enzyme activity after every 10 secs measured for 10 mins
T2 sequence (P42684 whole entry): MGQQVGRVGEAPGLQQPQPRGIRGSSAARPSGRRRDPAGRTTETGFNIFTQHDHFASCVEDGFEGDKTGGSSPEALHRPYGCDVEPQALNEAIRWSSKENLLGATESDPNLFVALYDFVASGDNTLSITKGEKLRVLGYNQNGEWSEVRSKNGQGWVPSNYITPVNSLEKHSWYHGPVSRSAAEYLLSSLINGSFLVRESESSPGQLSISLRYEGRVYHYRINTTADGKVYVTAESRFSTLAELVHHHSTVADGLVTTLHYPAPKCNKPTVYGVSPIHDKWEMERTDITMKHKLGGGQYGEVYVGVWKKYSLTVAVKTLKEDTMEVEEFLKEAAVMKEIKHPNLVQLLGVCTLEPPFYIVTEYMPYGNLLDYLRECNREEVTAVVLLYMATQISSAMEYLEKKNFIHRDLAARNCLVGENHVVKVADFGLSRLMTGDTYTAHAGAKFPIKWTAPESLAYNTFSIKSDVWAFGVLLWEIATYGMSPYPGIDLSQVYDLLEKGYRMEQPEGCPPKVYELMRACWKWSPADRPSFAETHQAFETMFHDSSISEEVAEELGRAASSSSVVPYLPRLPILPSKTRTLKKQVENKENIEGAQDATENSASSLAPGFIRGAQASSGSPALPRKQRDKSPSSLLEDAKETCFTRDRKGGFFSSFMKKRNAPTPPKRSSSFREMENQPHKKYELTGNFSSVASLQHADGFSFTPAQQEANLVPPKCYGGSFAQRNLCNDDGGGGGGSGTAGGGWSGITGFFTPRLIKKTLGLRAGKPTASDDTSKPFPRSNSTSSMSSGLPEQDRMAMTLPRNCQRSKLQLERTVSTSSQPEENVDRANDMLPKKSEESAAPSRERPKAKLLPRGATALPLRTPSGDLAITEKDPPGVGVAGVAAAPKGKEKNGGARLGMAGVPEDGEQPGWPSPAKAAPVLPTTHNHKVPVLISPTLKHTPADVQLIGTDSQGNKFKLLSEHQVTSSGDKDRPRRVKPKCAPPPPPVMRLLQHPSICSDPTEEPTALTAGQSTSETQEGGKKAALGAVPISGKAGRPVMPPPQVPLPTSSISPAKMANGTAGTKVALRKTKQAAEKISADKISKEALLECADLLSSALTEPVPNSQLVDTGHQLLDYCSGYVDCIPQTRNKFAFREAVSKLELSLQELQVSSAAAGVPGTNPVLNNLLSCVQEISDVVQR

[11] = molecular target: T1, Tyrosine-protein kinase ABL1; experiment: Inhibition of Abl1 kinase (unknown origin) using Tyr 6 peptide as substrate assessed as residual enzyme activity after every 10 secs measured for 10 mins
[12] = molecular target: T2, Tyrosine-protein kinase ABL2; experiment: Inhibition of Abl2 kinase (unknown origin) using Tyr 6 peptide as substrate assessed as residual enzyme activity after every 10 secs measured for 10 mins by platform assay
[13] = molecular target: T1, Tyrosine-protein kinase ABL1; experiment: Inhibition of Abl1 kinase (unknown origin) using Tyr 6 peptide as substrate assessed as residual enzyme activity after every 10 secs measured for 10 mins by platform assay

Mitogen-activated protein kinase 14, sequence (Q16539 whole entry): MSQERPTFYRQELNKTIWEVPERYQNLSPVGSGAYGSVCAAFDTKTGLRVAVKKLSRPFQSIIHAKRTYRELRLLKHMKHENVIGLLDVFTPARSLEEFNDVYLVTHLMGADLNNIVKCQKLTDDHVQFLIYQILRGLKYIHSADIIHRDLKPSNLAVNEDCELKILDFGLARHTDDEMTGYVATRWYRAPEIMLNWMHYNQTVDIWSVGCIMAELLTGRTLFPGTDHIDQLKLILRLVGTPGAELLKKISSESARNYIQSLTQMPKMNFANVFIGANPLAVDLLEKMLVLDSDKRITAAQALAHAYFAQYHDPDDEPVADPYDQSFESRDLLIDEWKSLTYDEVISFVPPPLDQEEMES

microsomal CLint [1] | Papp [2] | IC50 [3] | IC50 [4] | IC50 [5] | IC50 [6] | IC50 [7] | IC50 [8] | IC50 [9] | IC50 [10] | IC50 [11] | IC50 [12] | IC50 [13] | Compound
76 µL/min/mg | 0.1 ×10⁻⁶ cm/s | 35 nM | 0.9 nM | 1.9 nM | 0.9 nM | 1.6 nM | 0.7 nM | 1.6 nM | 15 nM | 12 nM | 11 nM | 2 nM | CN1CCN(Cc2ccc(NC(=O)Nc3cc(C#Cc4cncc5nccn45)n(C)n3)cc2C(F)(F)F)CC1
51 µL/min/mg | 0.2 ×10⁻⁶ cm/s | 35 nM | 0.4 nM | 0.8 nM | 0.5 nM | 1 nM | 0.3 nM | 1 nM | 10 nM | 7 nM | 3 nM | 0.4 nM | CN1CCN(Cc2ccc(NC(=O)Nc3cc(C#Cc4cnc5cnccn45)n(C)n3)cc2C(F)(F)F)CC1
29 µL/min/mg | 2 ×10⁻⁶ cm/s | 24 nM | 0.4 nM | 0.4 nM | 0.4 nM | 0.7 nM | 0.2 nM | 1 nM | 6 nM | 12 nM | 47 nM | 27 nM | CN1CCN(Cc2ccc(NC(=O)Nc3cc(C#Cc4cnc5cccnn45)n(C)n3)cc2C(F)(F)F)CC1
90 µL/min/mg | 26 ×10⁻⁶ cm/s | 43 nM | 0.3 nM | 0.4 nM | 0.3 nM | 0.5 nM | 0.3 nM | 0.6 nM | 1 nM | 1 nM | 2 nM | 0.2 nM | Cc1ccc(C(=O)Nc2ccc(CN3CCN(C)CC3)c(C(F)(F)F)c2)cc1C#Cc1cncc2nccn12

— ChEMBL document CHEMBL2321864, “Rapid discovery of a novel series of Abl kinase inhibitors by application of an integrated microfluidic synthesis and screening platform” (J Med Chem, 2013)
